# Measured values from ChEMBL document CHEMBL2396655, “Design, synthesis, and biological evaluation of (E)-N-aryl-2-arylethenesulfonamide analogues as potent and orally bioavailable microtubule-targeted anticancer agents” (J Med Chem, 2013).
# Calls of active or inactive are those of the source. No cut-off for these calls is given here.
# Legend:
# Mus musculus [1] = experiment: AUC in ICR mouse at 5 mg/kg, iv by LC-MS/MS analysis; type: ADME, organism-based, Plasma; parameters: dose 5 mg/kg, route intravenous; details: in vivo
# In short: (§1)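 Male ICR mice, 6–8 weeks old, N=3 per group. Single 5 mg/kg dose in NMP:PEG300:water (1:4:5 v/v), given as IV bolus or oral gavage. Serial arterial blood was drawn through a carotid cannula at 2–360 min. Plasma was protein-precipitated with acetonitrile containing internal standard and assayed by LC/MS/MS. Parameters were derived by noncompartmental analysis.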
# Mus musculus [2] = experiment: Elimination half life in ICR mouse at 5 mg/kg, iv by LC-MS/MS analysis; type: ADME, organism-based; parameters: dose 5 mg/kg, route intravenous; details: in vivo; in short: as §1
# Mus musculus [3] = experiment: Volume of distribution at steady state in ICR mouse at 5 mg/kg, iv by LC-MS/MS analysis; type: ADME, organism-based; parameters: dose 5 mg/kg, route intravenous; details: in vivo
# In short: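 Male ICR mice, 6–8 weeks old (N=3 per group), with a carotid artery cannula implanted one day before dosing. Dosed at 5 mg/kg in NMP:PEG300:water (1:4:5) as an IV bolus or by oral gavage. Blood drawn at 2–360 min; plasma protein-precipitated with acetonitrile containing internal standard, assayed by LC/MS/MS; noncompartmental analysis.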
# Plasma = experiment: Plasma protein binding in rat at 10 to 50 uM by equilibrium dialysis; type: ADME, cell-free
# Liver [4] = experiment: Metabolic stability in human liver S9 fraction assessed as compound remaining at 10 uM after 1 hr by LC-MS/MS analysis; type: ADME, subcellular; details: s9, 1 h
# In short: (§2)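 Compound at 10 μM was incubated with rat, dog or human liver S9 fraction (1 mg/mL) for 0, 30 and 60 min. Parent remaining at 1 h was quantified by LC-MS/MS.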
# Liver [5] = experiment: Metabolic stability in dog liver S9 fraction assessed as compound remaining at 10 uM after 1 hr by LC-MS/MS analysis; type: ADME, subcellular, Canis lupus familiaris; details: s9, 1 h; in short: as §2
# MDCK [6] = experiment: Apparent permeability from basolateral to apical side in MDCK cells expressing MDR-1 at 10 uM after 90 mins by LC-MS/MS analysis; type: ADME, cell-based, Canis lupus familiaris; details: dog, 1.5 h
# In short: (§3)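 MDCK-MDR1 (Pgp-expressing) monolayers were used 3–4 days post-seeding, only if TEER exceeded 1000 Ω·cm² before and after the run. Compound starting concentration was 10 μM. Transport was measured A→B and B→A over 90 min and quantified by LC/MS/MS. Apparent permeabilities gave the efflux ratio.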
# MDCK [7] = experiment: Apparent permeability from apical to basolateral side in MDCK cells expressing MDR-1 at 10 uM after 90 mins by LC-MS/MS analysis; type: ADME, cell-based, Canis lupus familiaris; details: dog, 1.5 h; in short: as §3
# [8] = Cytotoxicity against human Caco2 cells after 1 hr by Alamar Blue assay; type: cell-based; details: Caco-2 cells, read-out: LD50
# CCRF-CEM = experiment: Resistance factor, ratio of GI50 for multidrug-resistant human CEM/C2 cells to GI50 for human CEM cells; type: functional
# MES-SA = experiment: Resistance factor, ratio of GI50 for multidrug-resistant human MES-SA/Dx5 cells to GI50 for human MES-SA cells; type: functional
# BT-20 = experiment: Antitumor activity against human BT20 cells xenografted in NCR-nu/nu mouse assessed as reduction in tumor volume at 20 mg/kg, ip treated 3 times a week for 2 weeks measured on alternate days for 14 days; type: functional, organism-based; parameters: dose 20 mg/kg
# In short: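 Female athymic NCr-nu/nu mice were implanted subcutaneously in the hind leg with 0.5–1.0×10⁷ BT20 cells. Mice were paired once tumours reached about 100–150 mm³ (vehicle N=7, treated N=8). Dosing was 20 mg/kg IP in DMSO (0.1 mL), 3×/week for 2 weeks. Calipers measured two dimensions; volume = L×S²×π/6. Body weight was recorded at each measurement.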
# Liver [9] = experiment: Metabolic stability in rat liver S9 fraction assessed as compound remaining at 10 uM after 1 hr by LC-MS/MS analysis; type: ADME, subcellular; details: s9, 1 h; in short: as §2
# Tubulin (Sus scrofa) = Tubulin (Sus scrofa) (UniProt P02554+P02550); experiment: Competitive binding affinity to pig brain tubulin paclitaxel binding site at 0.1 to 100 uM after 1 hr by mass spectrophotometric analysis in presence of paclitaxel and GTP
# In short: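 Porcine brain tubulin (1.0 mg/mL) in PIPES 80 mM, MgCl₂ 2 mM, EGTA 0.5 mM, pH 6.9, at 37 °C. […] Competitor was 0.1–100 μM for 1 h. Unbound ligand in the 30 kDa ultrafiltrate was measured by MS. Runs were in triplicate; IC50 came from a Hill fit.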
# DU-145 [10] = experiment: Mitotoic arrest in human DU145 cells assessed as rosette of condensed DNA without mitotic spindle at 25 nM after 24 hrs by FITC and propidium iodide staining-based confocal laser microscopic analysis; type: functional, cell-based
# In short: (§4)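 DU145 cells grown on glass coverslips, exposed to 0.025 μM for 24 h, fixed in 4% paraformaldehyde, permeabilized in PBS with 10% FBS/0.1% Triton X-100, stained with FITC-conjugated anti-α-tubulin (DM1A, 1 h, 37 °C) and propidium iodide (1 μg/mL, 5 min), then imaged by confocal microscopy (60× objective, XYZ-sectioning); DMSO-treated cells as vehicle.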
# DU-145 [11] = experiment: Mitotoic arrest in human DU145 cells assessed as misalignment of chromosomes at 25 nM after 24 hrs by FITC and propidium iodide staining-based confocal laser microscopic analysis; type: functional, cell-based; in short: as §4
# DU-145 [12] = experiment: Mitotoic arrest in human DU145 cells assessed as appearance of abnormal spindles at 25 nM after 24 hrs by FITC and propidium iodide staining-based confocal laser microscopic analysis; type: functional, cell-based
# In short: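 DU145 cells on glass coverslips were treated with 0.025 μM compound or DMSO for 24 h and fixed in 4% paraformaldehyde. After blocking and permeabilizing in PBS with 10% FBS and 0.1% Triton X-100, they were stained with FITC anti-α-tubulin (DM1A) for 1 h at 37 °C and with propidium iodide 1 μg/mL. Imaging was by confocal microscopy, 60× objective, as z-sections.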
# DU-145 [13] = experiment: Cell cycle arrest in human DU145 cells assessed as accumulation at G2/M phase at 0.02 uM after 24 hrs by propidium iodide staining-based FACS flow cytometric analysis; type: functional
# In short: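 DU145 cells were plated at 1.0×10⁶ per dish in DMEM/10% FBS and treated 24 h later with increasing concentrations. After 24 h, attached and floating cells were pooled and fixed in ice-cold 70% ethanol for at least 24 h. Cells were stained with propidium iodide (50 μg/mL) plus RNase A for 30 min at 37 °C, then read on a FACScan with cell-cycle modelling.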
# [14] = Cytotoxicity against human U87 cells after 96 hrs by sulforhodamine B assay; type: functional, cell-based, U-87MG ATCC; details: U-87 MG
# [15] = Cytotoxicity against human NAMALWA cells after 96 hrs by trypan blue exclusion assay; type: functional; details: NAMALVA
# In short: (§5)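 Cells were grown in DMEM or RPMI with 10% FBS and plated at 2.5×10⁴ cells/well in 12-well dishes. Compounds were added 24 h later at various concentrations. After 96 h, viable cells were counted by trypan blue exclusion from duplicate wells. Results are the mean of two independent experiments.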
# K562 = experiment: Cytotoxicity against human K562 cells after 96 hrs by trypan blue exclusion assay; type: functional, cell-based; in short: as §5
# MDCK [16] = experiment: Efflux ratio of permeability from basolateral to apical over apical to basolateral side in MDCK cells expressing MDR-1; details: dog
smiles,measurement,setting,value
COc1cc(OC)c(/C=C/S(=O)(=O)Nc2ccc(OC)c(N)c2)c(OC)c1,AUC,Mus musculus [1],2040 ng·h/mL
same,beta t1/2,Mus musculus [2],1.7 h
same,Vdss,Mus musculus [3],2.13 L/kg
same,PPB,Plasma,99.73%
same,Stability,Liver [4],20%
same,Stability,Liver [5],57%
same,Papp,MDCK [6],72 ×10⁻⁶ cm/s
same,Papp,MDCK [7],9.1 ×10⁻⁶ cm/s
same,CC50 at 1 h,[8],> 1000 µM
same,RatioGI50,CCRF-CEM,1
same,RatioGI50,MES-SA,1.6
same,Activity,BT-20,Active
same,Stability,Liver [9],33%
same,Activity,Tubulin (Sus scrofa),inactive
same,Activity,DU-145 [10],Active
same,Activity,DU-145 [11],Active
same,Activity,DU-145 [12],Active
same,Activity,DU-145 [13],Active
same,IC50,[14],0.009 µM
same,GI50,[15],0.008 µM
same,Activity,K562,Dose-dependent effect
same,GI50,"K562; K562, 96 h",0.003 µM
same,IC50,"K562; K562, 96 h",0.003 µM
same,Ratio,MDCK [16],7.9
